Tests used:
[1] = Plasma concentration in rat at 10 mg/kg, po after 4 hrs; type: ADME, organism-based; design: dose 10 mg/kg, route oral
Outline: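 Single oral dose of 10 mg/kg in rats, two animals. Plasma was sampled at 4 h and the two values averaged. LOQ 2 ng/mL.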

Cytochrome P450 1A2 = biological target: T1, Cytochrome P450 1A2 (Homo sapiens, UniProt P05177); test: Inhibition of CYP1A2; type: ADME
T1 sequence (P05177 whole entry): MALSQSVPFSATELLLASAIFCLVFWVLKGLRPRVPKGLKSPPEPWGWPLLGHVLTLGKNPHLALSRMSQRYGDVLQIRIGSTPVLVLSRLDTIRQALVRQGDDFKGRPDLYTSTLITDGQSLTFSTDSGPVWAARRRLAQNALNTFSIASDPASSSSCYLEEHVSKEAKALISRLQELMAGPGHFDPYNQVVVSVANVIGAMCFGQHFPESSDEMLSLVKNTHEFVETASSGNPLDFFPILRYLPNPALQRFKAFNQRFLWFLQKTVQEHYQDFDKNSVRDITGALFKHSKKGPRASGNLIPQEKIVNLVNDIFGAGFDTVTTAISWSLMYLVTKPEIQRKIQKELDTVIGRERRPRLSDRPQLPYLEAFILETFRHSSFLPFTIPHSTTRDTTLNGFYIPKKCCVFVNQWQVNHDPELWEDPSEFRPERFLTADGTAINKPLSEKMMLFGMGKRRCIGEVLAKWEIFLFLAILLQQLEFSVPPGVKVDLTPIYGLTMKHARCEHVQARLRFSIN

[2] = Apparent permeability from apical to basolateral side of the human Caco2 cells; type: ADME, cell-based; conditions: Caco-2
[3] = Plasma concentration in cPP-induced feeding rat model at 3 mg/kg, po after 1 hr; type: ADME, organism-based; design: dose 3 mg/kg, route oral
Outline: (§1)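 Satellite rats (n = 2/dose) sampled each week alongside the cPP feeding test; Lu-series dosed po at 3, 10 or 30 mg/kg as suspension in 20% HP-β-cyclodextrin; plasma (ng/mL) and brain tissue (ng/g) levels taken at 1, 2, 4, 6 and 24 h post-dose; mean ± SD reported.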

[4] = Plasma concentration in cPP-induced feeding rat model at 3 mg/kg, po after 2 hrs; type: ADME, organism-based; design: dose 3 mg/kg, route oral; outline: as §1
[5] = Drug uptake in brain of cPP-induced feeding rat model at 3 mg/kg, po after 1 hr; type: ADME, organism-based; design: dose 3 mg/kg, route oral; conditions: read-out: Drug uptake; outline: as §1
[6] = biological target: T2, Neuropeptide Y receptor type 5 (Rattus norvegicus, UniProt Q63634); test: Antagonist activity at rat NPY5 receptor; type: functional
T2 sequence (Q63634 whole entry): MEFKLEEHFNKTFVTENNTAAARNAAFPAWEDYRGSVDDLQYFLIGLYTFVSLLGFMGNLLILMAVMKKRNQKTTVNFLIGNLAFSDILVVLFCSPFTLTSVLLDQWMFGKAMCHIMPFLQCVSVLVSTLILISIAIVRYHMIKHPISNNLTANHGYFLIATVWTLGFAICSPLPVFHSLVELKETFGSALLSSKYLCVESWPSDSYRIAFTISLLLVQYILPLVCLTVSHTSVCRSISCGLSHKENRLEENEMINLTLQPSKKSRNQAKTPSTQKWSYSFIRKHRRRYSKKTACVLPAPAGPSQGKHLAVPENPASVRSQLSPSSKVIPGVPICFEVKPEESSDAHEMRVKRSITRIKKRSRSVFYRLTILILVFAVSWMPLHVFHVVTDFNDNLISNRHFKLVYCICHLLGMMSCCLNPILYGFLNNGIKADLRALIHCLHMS

[7] = biological target: T3, Neuropeptide Y receptor type 5 (Homo sapiens, UniProt Q15761); test: Binding affinity to human NPY5 receptor
T3 sequence (Q15761 whole entry): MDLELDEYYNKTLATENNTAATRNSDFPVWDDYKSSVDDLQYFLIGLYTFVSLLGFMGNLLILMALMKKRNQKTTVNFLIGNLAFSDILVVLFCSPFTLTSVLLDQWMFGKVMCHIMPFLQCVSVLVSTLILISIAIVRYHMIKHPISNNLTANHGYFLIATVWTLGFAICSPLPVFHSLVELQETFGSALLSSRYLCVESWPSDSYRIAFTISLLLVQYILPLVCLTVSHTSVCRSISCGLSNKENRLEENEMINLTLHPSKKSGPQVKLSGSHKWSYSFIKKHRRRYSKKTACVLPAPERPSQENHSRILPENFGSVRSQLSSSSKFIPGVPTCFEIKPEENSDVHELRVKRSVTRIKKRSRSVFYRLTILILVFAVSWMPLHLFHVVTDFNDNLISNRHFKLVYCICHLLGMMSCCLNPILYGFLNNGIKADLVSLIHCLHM

- concentration at 4 h [1]: 320 ng/mL
- IC50 (Cytochrome P450 1A2): > 10000 nM
- Papp A→B [2]: 36.7 ×10⁻⁶ cm/s
- concentration at 1 h [3]: 54 ng/mL
- concentration at 2 h [4]: 87 ng/mL
- concentration at 1 h [5]: 54 ng/g
- Ki [6]: 1.4 nM
- Ki [7]: 1.5 nM
Structure (SMILES): CS(=O)(=O)NC[C@H]1CC[C@H](Nc2nc3c(s2)CCSc2ccccc2-3)CC1

— ChEMBL document CHEMBL1833793 (Bioorg Med Chem Lett, 2011)
